This series is described as follows: Toxicity liver stage against HepG2, at 10uM. The series is classed as cell-based. Particulars: human, HepG2-A16-CD81EGFP cells; read-out: INHIBITION
The arrangement: test concentration 10 uM, cell line HepG2-A16-CD81EGFP. The method, boiled down: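 Uninfected HepG2-A16-CD81EGFP cells, 3 × 10^3 per well, 1536-well, plated on prespotted compound at 10 μM final, parasite-free screening media added to match infected plates; puromycin 10 μM positive, DMSO 0.5% negative; run in parallel with 48 h PbLuc assay at 37 °C, 5% CO2; viability by CellTiter-Glo luminescence, normalized to controls.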
For the compound `COc1ccc2nc(C[C@@H]3C[C@@H](C(C)C)[C@H](CN(C)C)C=C3C)[nH]c2n1`, the cytotoxicity at 10 µM is 5.09%. For the compound `CC(=O)N1CCC(=O)N(C2CCCC2)Cc2ccccc21`, the cytotoxicity at 10 µM was -6.09%. For `CC1(C)OCC2(CO1)CN(C(=O)c1ccccc1Cl)C2` the value was -4.21%.

For `O=S(=O)(c1ccccc1F)N1CCC(Oc2cccnn2)CC1`, the cytotoxicity at 10 µM came to 0.388%. The figure for `Cc1ccnc(OC[C@]23COC[C@H]2CN(C(=O)c2ccnn2C)C3)n1` is 3.16%. For `c1cncc(OCC2CN(Cc3ccco3)Cc3nccn3C2)c1` (configuration not stated) the value was -20.4%; for `Cn1cc(S(=O)(=O)N2CCN(S(=O)(=O)c3ccc(Br)s3)CC2)cn1`, 11.8%. Take `CCn1nc(C)c2nc(C)nc(N(C)Cc3ccco3)c21`: the cytotoxicity at 10 µM came out at 4.23%.

Turning to `O=C(COCc1nc(-c2ccncc2)no1)N1CCCCCC1`, the cytotoxicity at 10 µM is -8.83%. Turning to `Cc1nn(C)cc1CN1CCCC(n2c(=O)oc3ccccc32)C1` (configuration not stated), the cytotoxicity at 10 µM came to 3.33%.

For `Cc1cc(C)nc(C2CCCN2S(=O)(=O)N2CCOCC2)n1` (configuration not stated), the cytotoxicity at 10 µM turned out to be 0.55%. In the case of `N#Cc1ccc(CN2CCCC3(Cc4ccccc4CNC3=O)C2)cc1` (configuration not stated), the cytotoxicity at 10 µM is 11.8%.

Turning to `CN1CCN(C)c2cc(NC(=O)c3cc[nH]n3)ccc2C1`, the cytotoxicity at 10 µM was -10.9%. The figure for `Cn1c(CO)cnc1SC(C(=O)NC1CC1)c1ccccc1` (configuration not stated) is -56%; for `CN(C)c1cccc(C(=O)N2CCCc3cc(OC(F)(F)F)ccc32)c1` it is -44.4%. As to `CC1Oc2c(cccc2C(=O)N2CCN(CC(C)(C)O)CC2)NC1=O` (configuration not stated), the cytotoxicity at 10 µM was -8.9%. For `CCOc1cncc(NCCc2nnc3ccccn23)n1` the value was 9.84%; for `Cc1nnc2ccc(N3CCN(Cc4nccn4C)CC3)nn12`, 13.3%; for `COC(=O)CCN(CC1CCCO1)C(=O)Cc1ccc(OC)c(OC)c1` (configuration not stated), 4.08%. For `N#CCCCOc1cccc(CN2CCCC2c2ccc[nH]2)c1` (configuration not stated) the value was -14.5%; for `CC(NC1(CNC(=O)NC2CC2)CCOCC1)c1ccccc1` (configuration not stated), 10.2%; for `Cn1cnnc1C1CCN(C(=O)CCCOCc2ccccc2)CC1`, -7.06%.

Turning to `CCCC(NC(=O)c1ccc(C)cc1C)c1nnn[nH]1` (configuration not stated), the cytotoxicity at 10 µM is -3.82%. For `Cc1nc(C2CCCN(C(=O)c3sc(C)nc3C)C2)no1` (configuration not stated) the value was -1.96%; for `Cc1n[nH]c(C2CN(CC(=O)NCCc3ccccc3C)CCO2)n1` (configuration not stated), -3.94%; for `Cc1[nH]c(=O)sc1S(=O)(=O)N1CCCC1C(=O)NC1CC1` (configuration not stated), 5.36%. On to `Cn1cc(S(=O)(=O)NC(CO)Cc2c[nH]c3ccccc23)cn1` (configuration not stated), for which the cytotoxicity at 10 µM is -7.37%. Turning to `CC(c1nc(C2CC2)no1)N(C)Cc1ccc(Cl)cc1` (configuration not stated), the cytotoxicity at 10 µM stood at 3.74%.

Regarding `Fc1ccc(Br)c(NCc2nnsc2Cl)c1`, the cytotoxicity at 10 µM stood at 14.3%. For `OC(CNC1CCOCC1)c1ccc(Cl)c(F)c1` (configuration not stated) the value was -1.12%; for `CC(C)c1nnc2n1CCN(C(=O)c1cnc(C3CC3)s1)C2`, 4.87%. In the case of `Nc1ccnn1C1CCN(Cc2ccccc2)C1` (configuration not stated), the cytotoxicity at 10 µM stood at 6.36%. For `CN(Cc1cncs1)C1CCN(C(=O)OC(C)(C)C)CC1` the value was 5.94%. With `COCC(NC(=O)c1ccc(O)nc1)c1ccc(C)o1` (configuration not stated), the cytotoxicity at 10 µM came to 4.96%. `CN(CCOCC1CC1)C(=O)Cn1cccc(C(F)(F)F)c1=O`: the cytotoxicity at 10 µM was -6.96%. On to `CC(=O)OCC1CCCCN1C(=O)c1ccc(Cn2ccnc2)o1` (configuration not stated), for which the cytotoxicity at 10 µM is -54.5%. The figure for `Cc1ccc(C)c(CS(=O)(=O)CC(=O)N(C)Cc2cccc(F)c2)c1` is 4.42%. Take `CC(C(=O)NC1CC1)S(=O)(=O)Cc1csc(-c2cccs2)n1` (configuration not stated): the cytotoxicity at 10 µM worked out at 9.02%. In the case of `COc1cc(C)c(CNC(C)c2csc(C3CC3)n2)cc1OC` (configuration not stated), the cytotoxicity at 10 µM was -2.21%. The figure for `O=C1OCCC1N1CCN(c2ccc(O)cc2)CC1` (configuration not stated) is -1.29%; for `O=C(CN1CCCC(O)C1)NC(=O)NCc1cccs1` (configuration not stated) it is 0.795%. For `COCCN1C(=O)CC[C@@H]2[C@H]1CCN2S(=O)(=O)c1cccs1` the value was -87.2%. The figure for `N#Cc1ccc(C(=O)N2CCc3c(COCC4CC4)cncc3C2)cc1` is -98.8%; for `Cc1cccc(CN2CCC3(CC2)COC(COCC2CC2)C3)n1` (configuration not stated) it is -108%. `Cc1nc(-c2nc(C(=O)NC3CC3)c3ccccn23)cn1C(C)C`: the cytotoxicity at 10 µM was -103%. As to `Cc1cc(C(F)(F)F)nc(CNc2cc(C)nc3cc(C)nn23)n1`, the cytotoxicity at 10 µM came out at 9.29%. Turning to `Cc1cc(C(F)(F)F)nc(CCNc2nc(C)nc3sccc23)n1`, the cytotoxicity at 10 µM is 9.46%. In the case of `COCCN(Cc1ccc(C)cc1)Cc1nccn1C`, the cytotoxicity at 10 µM was -63.3%. For `COc1cccc2c1OCC(C(=O)NCCc1nnc(N)s1)C2` (configuration not stated) the value was -33.4%. With `Cc1ccc(OC2(C(=O)O)CCN(C(=O)c3ccoc3C)CC2)cn1`, the cytotoxicity at 10 µM was -1.56%.

With `CN(C)CC(=O)NC1CC(C)(C)Cc2nc(C(C)(C)C)ncc21` (configuration not stated), the cytotoxicity at 10 µM is -13.4%. For the compound `CCCn1cc(C(=O)NC(C)c2c(C)nn(CC)c2C)c(C)n1` (configuration not stated), the cytotoxicity at 10 µM is 5.31%.

In the case of `COc1nc2c(cc1C(=O)NCc1nc(CSC)no1)CCC2`, the cytotoxicity at 10 µM is -11.7%. Regarding `COc1ccc(CN2CC(=O)N(c3ccc(C)cc3)CC2C)cc1O` (configuration not stated), the cytotoxicity at 10 µM amounted to 4.84%.

Consider `Cn1nccc1NC(=O)Cn1ccc(-c2ccc3c(c2)OCO3)n1`, for which the cytotoxicity at 10 µM is -6.74%. `Cc1sc2nc(CCN)nc(N(C)CCCC3CCCO3)c2c1C` (configuration not stated): the cytotoxicity at 10 µM was -6.01%. The figure for `CCc1ncc(C(=O)NCCN(C)S(C)(=O)=O)cn1` is 4.03%.

With `CCCn1ccnc1CNC(=O)C1COc2cc(OC)ccc2C1` (configuration not stated), the cytotoxicity at 10 µM stood at 1.61%.

As for `FC(F)(F)CCc1ccnc(NC2CCOC2)n1` (configuration not stated), the cytotoxicity at 10 µM was 16.4%. The figure for `CC(C)c1nc(Cn2cncn2)n(-c2ccccn2)n1` is -1.03%; for `COc1cc(C)cc(C(C(=O)O)N(C)Cc2ccncc2C)c1OC` (configuration not stated) it is 0.231%.

`CN1CCCN(C(=O)c2csc3nc(-c4ccc(Cl)cc4)cn23)CC1`: the cytotoxicity at 10 µM is 2.14%. For `COc1cccc(OCC2CCCN(C(=O)c3cnc(C)nc3O)C2)c1` (configuration not stated) the value was -15.8%; for `CCCc1n[nH]cc1C(=O)N1CCC(c2nccn2CCOC)CC1`, -15.3%.

Take `Cc1cc(CN2CCC(CNC(=O)c3nccc4ccccc34)C2)[nH]n1` (configuration not stated): the cytotoxicity at 10 µM was 14.1%. The figure for `CCc1noc(CN2CCN(C(=O)c3ccccc3F)CC2)n1` is -23.2%; for `Cc1nn(-c2ccccc2)cc1C(=O)N1CCCC1c1cnn(C)c1` (configuration not stated) it is -1.86%; for `Cc1nn(CC(C)C)c(N(C)C)c1CNCc1ccnn1C` it is -22.3%. For `Cc1cnn(CCNCc2csc(-c3ccc(C(N)=O)cc3)n2)c1` the value was -7.75%; for `O=C(Cc1noc2ccccc12)N1CCC(Nc2cccnn2)CC1`, -7.85%. Regarding `Cc1nccn1C1CCCN(C(=O)c2cccc(-n3cccc3)c2)C1` (configuration not stated), the cytotoxicity at 10 µM was -23%.

`COc1c(CNCc2ccc(CS(C)(=O)=O)cc2)c(C)nn1C`: the cytotoxicity at 10 µM is -4.47%. The figure for `O=C(CSCc1ccncc1)NCc1csc(Br)c1` is -6.57%. `Cc1cnn(CC2CCCN2C(=O)c2nccnc2N)c1` (configuration not stated): the cytotoxicity at 10 µM is -27.6%. `COc1ccccc1CC1CCCN(CCC(N)=O)C1` (configuration not stated): the cytotoxicity at 10 µM was -5.06%. The figure for `CN(Cc1ncc(-c2ccccc2)o1)C1CCCN(c2cccnn2)C1` (configuration not stated) is -29.1%. On to `CCc1c(C(=O)N2CCN(c3ncccn3)CC2)cnn1C(C)(C)C`, for which the cytotoxicity at 10 µM was -1.91%. As for `CN(CC(=O)N1CCC(Oc2ccccc2)CC1)c1cnccn1`, the cytotoxicity at 10 µM was 2.12%.

On to `Cc1ncc2c(n1)CN(Cc1nnc(Cc3ccccc3)o1)CC2`, for which the cytotoxicity at 10 µM was 1.13%. For `c1sc(C2CCCC2)nc1CN1CCn2c(nnc2C2CC2)C1` the value was -1.62%; for `Cc1ccc(NC2CCN(C(=O)CC3CCCO3)CC2)nn1` (configuration not stated), -10.5%. The figure for `O=C(CN1CCC(c2cccc(F)c2)C1)NCc1ccco1` (configuration not stated) is -7.88%. The figure for `O=C(CN1CCCCC1Cn1cncn1)NCCc1ccc(F)cc1` (configuration not stated) is -1.65%; for `OC(CN1CCC(c2ccn[nH]2)CC1)c1cccc(F)c1` (configuration not stated) it is -7.64%.

Consider `CCc1nccn1C1CCCN(C(=O)c2cc3nc(C)ccc3o2)C1` (configuration not stated), for which the cytotoxicity at 10 µM was -15.5%. With `O[C@@H]1CN(Cc2cccc(F)c2)CC[C@H]1NCc1ccccn1`, the cytotoxicity at 10 µM was -1.6%. The figure for `OC1(c2ccc(F)cc2)CCN(Cc2ccccc2N2CCCC2)CC1` is 20.5%. For `CNC(=O)CN1CCOCC2(CCCN(CCc3ccccc3)C2)C1` (configuration not stated) the value was 0.0221%. Regarding `CC1c2ncc(Cn3cccn3)n2CCN1S(C)(=O)=O` (configuration not stated), the cytotoxicity at 10 µM was -99.2%. The figure for `C1CC(CN2CCc3c(nnn3CC3CC3)C2COCC2CC2)C1` (configuration not stated) is 7.61%; for `Cc1cccc(COC[C@@H]2CC[C@H]3[C@H](CCN3Cc3ccco3)O2)n1` it is -9.81%. In the case of `O=C(NC1CC1)N1CCC2(CC1)CC(N1CCOCC1)c1ccccc12` (configuration not stated), the cytotoxicity at 10 µM is -109%. For the compound `CN1CC[C@]2(CN(CC3CCOCC3)C[C@H]2c2ccccc2)C1=O`, the cytotoxicity at 10 µM is -1.18%. Consider `COc1c(CNCc2cccc(Cn3ccnc3C)c2)c(C)nn1C`, for which the cytotoxicity at 10 µM came to 23.8%. The figure for `O=C(NCC1COCc2c(-c3cccnc3)nnn2C1)c1cccs1` (configuration not stated) is 2.93%; for `CN(C)CC1[C@H]2CN(C(=O)c3cc(=O)[nH]c4ccc(F)cc34)C[C@@H]12` (some centres not stated) it is -6.68%; for `COc1ccc(-n2cc3nc(N)[nH]cc-3c2=O)cc1Cl` it is 17.7%.

The values above are taken from ChEMBL document CHEMBL4513216, “Probing the Open Global Health Chemical Diversity Library for Multistage-Active Starting Points for Next-Generation Antimalarials” (ACS Infect Dis, 2020).
